ChEMBL document CHEMBL4680131, “Fangchinoline derivatives induce cell cycle arrest and apoptosis in human leukemia cell lines via suppression of the PI3K/AKT and MAPK signaling pathway” (Eur J Med Chem, 2020)
The source made the active and inactive calls. The rule behind the calls is not given here.

What was measured:
[1] = tested on: MDA-MB-231; experiment: Cytotoxicity against human MDA-MB-231 cells assessed as reduction in cell viability incubated for 48 hrs by MTT assay; assay type: functional, cell-based; settings: MDA-MB-231, 48 h
Procedure, shortened: (§1)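 MTT viability after 48 h exposure. Cells (1×10^4/well) were allowed 24 h at 37 °C before dosing. Leukemia lines were grown in RPMI and breast lines in high-glucose DMEM, each with 5% FBS under 5% CO2. MTT was added for 4 h, formazan dissolved in DMSO, and absorbance read at 490 nm. Triplicate wells; values averaged over at least 3 independent experiments.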

[2] = tested on: MCF7; experiment: Potency index, ratio of fangchinoline IC50 to test compound IC50 for human MCF-7 cells; assay type: functional
[3] = tested on: HEL; experiment: Induction of cell cycle arrest in human HEL cells assessed as up regulation of p21 incubated for 1 hr by Western blot analysis; assay type: functional, cell-based
Procedure, shortened: (§2)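 HEL cells were lysed in RIPA after compound or DMSO treatment. Lysates were run on 10% SDS-PAGE, transferred to PVDF and blocked in 5% BSA for 1 h. Blots were probed overnight at 4 °C with antibodies to PARP, caspase-3, caspase-9, c-MYC or p21, then HRP secondary for 2 h, and detected by ECL. β-actin served as loading control.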

[4] = tested on: MDA-MB-231; experiment: Potency index, ratio of fangchinoline IC50 to test compound IC50 for human MDA-MB-231 cells; assay type: functional
[5] = tested on: HEL; experiment: Induction of apoptosis in human HEL cells assessed as viable cells by Annexin-V/propidium iodide staining-based flow cytometric analysis (reference value: 96.62%); assay type: functional
[6] = tested on: HEL; experiment: Inhibition of Akt in human HEL cells assessed as PI3K/AKT phosphorylation at 2.5 uM after 8 hrs by Western blot analysis; assay type: cell-based
Procedure, shortened: (§3)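 HEL cells were treated with 2.5 µM for 8 h, with DMSO as control. RIPA lysates were run on 10% SDS-PAGE and transferred to PVDF. Blots were blocked in 5% BSA, incubated overnight at 4 °C with antibodies to total and phospho Akt, ERK and JNK, then HRP secondary, and detected by ECL. Bands were normalized to β-actin; means ± SD of triplicates in three independent runs; t-test.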

[7] = tested on: HEL; experiment: Induction of apoptosis in human HEL cells assessed as late apoptotic cells by Annexin-V/propidium iodide staining-based flow cytometric analysis (reference value: 0.76%); assay type: functional
[8] = tested on: MCF7; experiment: Potency index, ratio of vincristine IC50 to test compound IC50 for human MCF-7 cells; assay type: functional
[9] = tested on: HEL; experiment: Induction of cell cycle arrest in human HEL cells assessed as accumulation of cells at G0/G1 phase measured after 1 hrs by flow cytometry; assay type: functional, cell-based
Procedure, shortened: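 HEL cells (2×10^5/well) were given DMSO or compound, then fixed in ice-cold 70% ethanol at 4 °C overnight and washed in PBS. Cells were stained 1 h at 37 °C in the dark with PBS containing 50 µg/mL PI and 100 µg/mL RNase. DNA content was analyzed by flow cytometry.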

[10] = tested on: HEL; experiment: Potency index, ratio of fangchinoline IC50 to test compound IC50 for human HEL cells; assay type: functional
[11] = tested on: HEL; experiment: Induction of apoptosis in human HEL cells assessed as increase in caspase 9 cleavage by Western blot analysis; assay type: functional, cell-based; procedure, shortened: as §2
[12] = tested on: K562; experiment: Cytotoxicity against human K562 cells assessed as reduction in cell viability incubated for 48 hrs by MTT assay; assay type: functional, cell-based; settings: K562, 48 h; procedure, shortened: as §1
[13] = tested on: HEL; experiment: Cytotoxicity against human HEL cells assessed as reduction in cell viability incubated for 48 hrs by MTT assay; assay type: functional, cell-based; procedure, shortened: as §1
[14] = tested on: HEL; experiment: Induction of apoptosis in human HEL cells assessed as increase in JNK phosphorylation at 2.5 uM after 8 hrs by Western blot analysis; assay type: functional, cell-based; procedure, shortened: as §3
[15] = tested on: MCF7; experiment: Cytotoxicity against human MCF-7 cells assessed as reduction in cell viability incubated for 48 hrs by MTT assay; assay type: functional, cell-based; settings: MCF7, 48 h; procedure, shortened: as §1
[16] = tested on: HEL; experiment: Antiproliferative activity against human HEL cells assessed as reduction in cell viability incubated for 12 to 72 hrs by MTT assay; assay type: functional, cell-based; settings: dose 0.5-2 µM, time 12-72 hrs
Procedure, shortened: (§4)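 HEL cells were kept in RPMI with 5% FBS at 37 °C and 5% CO2. They were seeded at 1×10^4/well and given 24 h before dosing. Exposure ran 12, 24, 36, 48 or 72 h, then MTT was added for 4 h, formazan dissolved in DMSO, and absorbance read at 490 nm. Triplicate wells, repeated at least three times.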

[17] = tested on: HEL; experiment: Induction of cell cycle arrest in human HEL cells assessed as down regulation of cMyc incubated for 1 hr by Western blot analysis; assay type: functional, cell-based; procedure, shortened: as §2
[18] = Inhibition of AKT (unknown origin) by ELISA assay; design: species or system Homo sapiens
Procedure, shortened: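 Akt kinase activity kit run per the manufacturer's protocol. Akt source was lysate of compound-treated human leukemia HEL cells, purified on a Mono Q anion-exchange column before the kinase measurement. HEL cells were grown in RPMI with 5% FBS at 37 °C and 5% CO2. The value is reported as an IC50.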

[19] = tested on: HEL; experiment: Inhibition of ERK phosphorylation in human HEL cells at 2.5 uM after 8 hrs by Western blot analysis; assay type: cell-based; procedure, shortened: as §3
[20] = tested on: HEL; experiment: Antiproliferative activity against human HEL cells assessed as reduction in cell viability at 0.5 to 2 uM by MTT assay; assay type: functional, cell-based; settings: dose 0.5-2 µM, time 12.0 hrs, TDE = time-dependent effect; procedure, shortened: as §4
[21] = tested on: HEL; experiment: Induction of apoptosis in human HEL cells assessed as increase in caspase 3 cleavage by Western blot analysis; assay type: functional, cell-based; procedure, shortened: as §2
[22] = tested on: MDA-MB-231; experiment: Potency index, ratio of vincristine IC50 to test compound IC50 for human MDA-MB-231 cells; assay type: functional
[23] = tested on: HEL; experiment: Induction of apoptosis in human HEL cells assessed as early apoptotic cells by Annexin-V/propidium iodide staining-based flow cytometric analysis (reference value: 2.26%); assay type: functional
[24] = tested on: HEL; experiment: Induction of apoptosis in human HEL cells assessed as increase in PARP cleavage by Western blot analysis; assay type: functional, cell-based; procedure, shortened: as §2
[25] = tested on: HEL; experiment: Induction of apoptosis in human HEL cells assessed as necrotic cells by Annexin-V/propidium iodide staining-based flow cytometric analysis (reference value: 0.34%); assay type: functional
[26] = tested on: HEL; experiment: Potency index, ratio of vincristine IC50 to test compound IC50 for human HEL cells; assay type: functional

For `COc1ccc2cc1Oc1ccc(cc1)C[C@H]1c3cc(c(OC)cc3CCN1C)Oc1c(OC(=O)C3CCCS3)c(OC)cc3c1[C@H](C2)N(C)CC3` (stereo partly specified), the IC50 [1] was 1600 nM, the “Ratio IC50” value [2] was 9 and the Activity [3] was “Active”. The “Ratio IC50” value [4] was 36, the Activity [5] was 48.12% and the inhibition [6] was “Active”. For the same compound, the Activity [7] was 27.92%, the “Ratio IC50” value [8] was 10 and the Activity [9] was “Active”. For the same compound, the “Ratio IC50” value [10] was 15, the Activity [11] was “Active” and the IC50 [12] was 1530 nM. The IC50 [13] was 1520 nM, the Activity [14] was “Active” and the IC50 [15] was 4010 nM. For the same compound, the Activity [16] was “Dose-dependent effect”, the Activity [17] was “Active” and the IC50 [18] was 550 nM. The inhibition [19] was “Active”, the Activity [20] was “Tde” and the Activity [21] was “Active”. For the same compound, the “Ratio IC50” value [22] was 10, the Activity [23] was 19.97% and the Activity [24] was “Active”. For the same compound, the Activity [25] was 3.38% and the “Ratio IC50” value [26] was 10.
